From PubChem
SKKanGAS inh: SKKanGAS growth inhibition | S. pyogenes SKKanGAS, kanamycin growth, BacTiter-Glo, 6 h | inhibition, % at 7.5 µM | hit rate 1.3% among 300,000 | AID 1662;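 active = mean replicate score, as percent of positive control median, at least 50; inconclusive = mean below 50 but one replicate at or above 50; inactive = mean and every replicate below 50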;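 also: strain carries kanamycin resistance gene driven by streptokinase promoter and grows in 40 µg/ml kanamycin; loss of luminescence reflects streptokinase promoter inhibition or plain growth inhibition; 0% = median of DMSO wells and 100% = positive control at its reference dose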
CSC inhib: blocks cancer stem cells | cancer stem cell-like cells viability, luminescence | inhibition, % at 7.5 µM | hit rate 1.1% among 300,000; in the data active = inhibition above about 75%; inconclusive = no clear call, values can overlap the other calls; tested in HMLE shEcad cells
T cruzi inh: T. cruzi replication inhibition; T. cruzi beta-gal in NIH3T3, luminescence, 90 h; hit rate 1.4% among 300,000; inhibition, % (concentration not given with the values); AID 1885;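 active = mean inhibition across valid replicates above about 55%, limit read from the data; inconclusive = mean below that limit but half or more replicates reach it; inactive = mean below it, under half of replicates reach it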;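 also: signal also drops with host cell toxicity which is not excluded here; 0% = plate median of DMSO wells and 100% = zero luminescence signal; higher percent means less beta-gal luminescence so fewer parasites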
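Read-out: Parasite load inhibition, % | Test system: Mouse NIH/3T3 fibroblasts infected with β-gal-expressing T. cruzi Tulahuen C4 | Amount: 5,000 cells/well | Medium: DMEM, 2% fetal bovine serum | Signal: GalScreen β-gal luminescence, detergent lysis, 60 min | Timing: 3 h attach, ≥90 h co-culture | Also added: Tulahuen C4 trypomastigotes, 5000/well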
PfHsp90 set2: reduces growth (ATP signal) of yeast expressing P. falciparum Hsp90; AID 504621; S. cerevisiae expressing PfHsp90, BacTiter-Glo ATP, 48 h; yeast lacking PDR1 and PDR3 efflux regulators; inhibition, % at 9.4 µM; hit rate 0.32% among 310,000;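 active = every replicate shows inhibition above about 80%, whatever the replicate mean, limit read from the data; inconclusive = mean inhibition reaches the set limit but some replicate falls short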;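 also: 0% = DMSO neutral controls and 100% = 20 µM radicicol positive controls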
Beta cell apopt: beta cell apoptosis inhibition | protection from apoptosis, % (no concentration beside the values) | hit rate 0.8% among 300,000 | AID 435005 | INS-1E cytokine-induced death, ATP luminescence, 48 h; percent of positive-control rescue, neutral wells zero;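 active = Every replicate reaches about 75%, or at least half do and their mean reaches it too, limit read from the data; inconclusive = At least half of replicates reach the limit but their mean does not; inactive = Under half of replicates reach the limit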;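 also: 0% = cytokine-treated negative control wells and 100% = positive control rescue; higher means more ATP so stronger rescue from cytokine killing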
HIF activator: HIF pathway transcriptional activation | U2OS HRE-luciferase reporter, luminescence; normalized: DMSO 0%, desferrioxamine 100% | activation, % at 7.5 µM (by protocol) | hit rate 0.32% among 300,000 | AID 1910;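 active = mean activation of at least 10% of the iron chelator positive control signal, with at least half of replicates also reaching 10%; inconclusive = mean and replicate majority disagree about reaching 10%; inactive = mean and most replicates under 10%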
The depositor's hits bear a star; ? = inconclusive; / = no result shown. Hits are enriched below; roughly 3.6% of the tested compounds scored in any of these assays.

SMILES	SKKanGAS inh	CSC inhib	T cruzi inh	PfHsp90 set2	Beta cell apopt	HIF activator
Cc1ccc(COc2ccccc2-c2cc(C(=O)N/N=C/c3cccnc3)[nH]n2)cc1	63.2*	77.5*	32.2	-85.2	3.7	1.0
CC(C)(C)OC(=O)NCC1CCC(C(=O)NC[C@H](CC(=O)O)c2ccc(Cl)cc2)CC1 (some centres undefined)	2.4	-15.8	-21.9	-4.2	-12.9	-4.7
COc1cc2c(cc1OC)C(C)N(C(=O)c1ccc(Cl)c(S(=O)(=O)N3CCCCC3)c1)CC2 (centres undefined)	-4.4	-6.8	17.2	-17.8	7.6	0.3
COc1cc(C(=O)N/N=C/c2ccsc2C)cc(OC)c1OC	0.3	75.6*	27.9	-1.6	19.7	0.7
CCN1CCN(c2ccc(S(=O)(=O)N3CCCCC3)cc2NC(=O)Cc2ccccc2F)CC1	-7.2	-13.2	54.8*	0.1	2.7	-0.3
COc1cc(CNCCO)cc(Br)c1OCc1ccccc1Cl	2.0	28.7	21.8	4.5	7.4	-0.6
COc1cc2c(C#N)c(N3CCN(c4ccccc4OC)CC3)nc(N)c2c(N)n1	71.7*	2.1	32.1	-4.4	9.5	-0.3
Cc1c(CCOC(=O)c2cc([N+](=O)[O-])cc([N+](=O)[O-])c2)sc[n+]1CC(=O)c1ccccc1	-2.0	-19.7	69.4*	-22.1	7.0	1.0
O=C(N/N=C/c1cc([N+](=O)[O-])ccc1O)c1cccc2cc[nH]c12	89.4*	87.9*	56.9*	-1.3	100.4*	27.5*
O=C(CN1CCCCCC1)Nc1ccccc1OC(F)F	4.3	-1.6	-5.2	2.0	-0.2	0.0
CCOC(=O)N1CCc2c(sc(NC(C)=O)c2C(N)=O)C1	-1.4	-2.9	2.0	8.1	0.0	0.0
COc1ccc(-c2c[n+]3c(n2-c2ccc(C)cc2)CCCCC3)cc1	10.2	15.7	60.1*	2.2	126.7*	0.4
COC(=O)c1cc(=O)n(-c2ccc(F)cc2)c(=Nc2ccc(F)cc2)s1	-5.4	15.9	41.9	124.9*	-0.7	1.0
Cc1ccc(C(=O)N/N=C/c2ccc([N+](=O)[O-])s2)cc1	?	-1.2	57.5*	-8.0	-55.7	-2.1
Cc1ccc(NC(=O)C(=O)NNC(=O)c2ccccc2C)cc1Cl	21.3	-5.1	-1.3	67.0	-2.5	-0.4
CCCN(CC(=O)Nc1ccc(F)c(F)c1F)C(=O)Cc1ccc(OC)c(S(=O)(=O)N2CCOCC2)c1	/	/	/	4.7	/	/
CC[C@]12c3[nH]c4cc(CCC(=O)N(C)C)ccc4c3CCN1C(=O)[C@@H](CC(=O)NCCc1ccccn1)C[C@@H]2C(=O)N1CCN(C(=O)C2CC2)CC1	/	/	/	9.0	/	/
C=C(C(=O)c1ccccc1)C(NC(C)(C)C)c1ccccc1 (centres undefined)	/	/	/	-36.6	/	/
Cc1ccc2c(c1)S/C(=C/c1ccc[n+](C)c1)N2CCO	-0.8	1.2	57.0*	-6.2	94.8*	-0.7
C=CCN(C(=O)c1csnn1)C(C(=O)NCc1ccc(F)cc1)c1ccccc1F (centres undefined)	-3.8	-7.6	7.0	-4.0	-4.9	0.0
C/C(N)=C(/C#N)C(=O)CSc1nc2cc(Cl)ccc2c(=O)n1Cc1ccco1	60.6*	30.6	58.8*	/	-14.8	-0.5
CC(=O)Cn1c(=O)c2c(nc3n2CCCN3Cc2ccccc2)n(C)c1=O	5.0	-2.0	-15.9	0.0	-1.6	35.1*
C/C(=N\NC(=O)c1cccc(Cl)c1)C1C(=O)c2ccccc2C1=O	18.3	92.6*	13.1	15.6	10.4	1.9
CCOC(=O)c1c(NC(=O)c2ccc(C)cc2)sc2c1CC(C)(C)NC2(C)C	-0.9	11.9	32.0	/	/	0.1
COc1ccc(-c2cc(C(F)F)n3ncc(C(=O)N4CCN(C(=O)c5ccco5)CC4)c3n2)cc1	3.4	-0.2	3.9	-13.6	/	-0.3
SMILES	SKKanGAS inh	CSC inhib	T cruzi inh	PfHsp90 set2	Beta cell apopt	HIF activator
O=C(CSc1cc(Cl)ccc1Cl)Nc1ccc(N2CCOCC2)cc1	/	-8.2	/	-4.8	17.8	/
COc1ccc(CCn2c(C3CCCCC3)nc3c(c(=O)c4ccccc4n3C)c2=O)cc1	68.0*	?	?	/	/	0.3
Cc1cc(C(=O)NC2CCCc3c2cnn3-c2cccc(C)c2C)n(C)n1 (centres undefined)	-5.5	18.0	-97.9	21.4	112.0*	0.1
CCCc1cc(NCc2ccccn2)n2nc(C)c(-c3ccccc3)c2n1	94.0*	52.6	54.6*	107.1*	49.3	0.3
Cc1cc(N/N=C/c2ccccc2O)nc(-c2ccccc2O)n1	60.4*	54.3	34.7	-44.7	69.3	1.9
O=C(Nc1ccccc1N1CCOCC1)c1cc(=O)[nH]c2ccccc12	/	4.3	/	7.5	-3.8	/
CCCCC1CCC(C(=O)OCC(=O)N(CCOC)c2c(N)n(Cc3ccccc3)c(=O)[nH]c2=O)CC1 (centres undefined)	-4.8	0.1	8.5	-38.5	-6.3	-0.1
Oc1ccc(/C=N/Nc2nc(N3CCCC3)nc(N3CCCC3)n2)cc1O	-5.3	11.6	4.2	8.7	20.9	0.6
Cc1ccc(S(=O)(=O)NC(=O)COc2cc(C)ccc2C(C)C)cc1	5.3	-2.7	0.8	5.2	-3.9	0.7
Cc1ccc(N2CCN(c3ccc(C)cc3)C2c2cccnc2)cc1	8.3	0.9	59.4*	0.3	-4.9	0.4
COc1ccc(NS(=O)(=O)c2cc(NC(=O)Cn3cnc4c3c(=O)n(C)c(=O)n4C)ccc2C)cc1	5.6	50.2	-1.9	-0.1	0.9	0.1
COc1ccc(S(=O)(=O)N2CCC(C(=O)N[C@@H](C)C(=O)NC3CCCC3)CC2)cc1	-7.2	-9.9	-6.1	3.7	-2.6	0.2
O=C1c2cc(Cl)ccc2-c2c(O)cc(Cl)cc21	/	/	/	97.0*	/	/
CCN(CC)C1CC(=O)N(c2cccc(Cl)c2)C1=O (centres undefined)	-2.4	-6.4	15.3	126.3*	-4.2	0.5
CCOC(=O)C(=NC(C)(C)C)NNc1cc(Cl)ccc1Cl	78.5*	27.9	19.6	19.6	-5.5	-0.1
c1ccc(C(c2c[nH]c3ccccc23)c2c[nH]c3ccccc23)nc1	76.4*	-8.2	18.4	-12.9	4.1	0.1
COc1cccc(/C=C/C(=O)N(C)CC(=O)Nc2ccc(Cl)c(C(F)(F)F)c2)c1	8.9	-3.3	-3.7	/	0.5	-0.4
O=C(Cn1ccnc1)c1ccc(Cl)cc1	-1.3	1.1	59.0*	-14.1	0.2	0.5
CCN(CC)S(=O)(=O)c1ccc2c(c1)c(=O)c(C(=O)NCCc1ccc(OC)c(OC)c1)cn2C	-0.9	/	10.5	-7.4	/	-0.7
CN1C(=O)/C(=C/c2ccccc2Cl)Sc2ccc(C(=O)NCc3cccnc3)cc21	71.4*	-5.9	9.3	5.8	-1.4	-0.8
O=C(NCC(=O)N1CCCC(C(F)(F)F)C1)c1cccs1 (centres undefined)	/	/	/	36.3	/	/
COc1cc([N+](=O)[O-])cc(/C=N/NC(=O)CSc2nnc(-c3ccccc3)n2C)c1O	4.9	-4.0	2.0	/	-11.5	-0.1
COc1ccc(NC(=O)c2c(Nc3ccccc3)sc(C(=O)c3ccc(F)cc3)c2N)cc1	-2.1	37.8	6.9	-59.6	103.7*	0.0
COc1ccc(-c2c[n+]3c4n2CCCCC4=C(c2ccccc2)C3)cc1	11.3	/	61.7*	/	/	0.5
CN1CCN(c2ccc(NC(=O)c3ccc(-c4ccc(Cl)cc4)o3)cc2)CC1	?	105.0*	49.2	-18.2	26.3	1.8
Cc1cc(C)n(CC(=O)N/N=C/c2ccc([N+](=O)[O-])s2)n1	1.8	-5.7	58.7*	20.0	-15.3	0.0
COc1ccc(CCN(C)CCCN2CC(c3ccccc3)CC2=O)cc1OC (centres undefined)	-5.6	6.2	54.0	9.2	-1.2	0.1
